PGC1a acetyl up = compounds raising PGC1a acetylation signal, primary screen, PGC1a modulator project, cell-based, U2OS, AlphaScreen, signal-increasing mode; overnight; AID 651723, 2012; 350,000 compounds, 0.21% hits; activation, % at 15.6 µM;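 active = every replicate reaching activation of at least 50%, whatever the mean replicate activation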;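 note: hits raise the AlphaScreen acetylation signal above neutral controls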
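System: Flag-PGC1a/GCN5 U2OS cells | Quantity: 7000 cells/well | Times: Overnight compound treatment, 37 °C | Measured by: AlphaScreen proximity luminescence, anti-acetyl-lysine antibody | Dosing: One concentration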
Active calls of the source: *. The full list was thinned out, with hits kept by preference.

SMILES | PGC1a acetyl up
COC(=O)[C@]1(Cc2ccccc2)N=C(c2ccc(OCCCO)cc2)O[C@@H]1c1ccccc1CN=[N+]=[N-] | 101*
COC(C[C@H]1O[C@@H]1[C@H](O)[C@H](C)OCc1ccccc1)OC | -47
CC(C)CC(NC(=O)c1ccc(Cl)cc1)C(=O)OCC(=O)c1ccc2c(c1)NC(=O)CO2 (stereo unspecified) | -57
CCN(C[C@@H]1N[C@@H](CO)[C@H]1c1ccc(-c2ccc(F)cc2)cc1)C(=O)CN(C)C | 59*
O=C(Nc1ccc([N+](=O)[O-])cn1)c1ccc(Br)o1 | -43
Cc1cc(C)nc(N2CCC(C(=O)NCc3ccco3)CC2)n1 | -95
O=C(Cc1ccc2c(c1)OCO2)NN=Cc1ccc([N+](=O)[O-])o1 | 137*
O=C(C[C@@H]1C[C@@H]2c3cc(NC(=O)C4CCC4)ccc3O[C@@H]2[C@@H](CO)O1)NCc1ccc(-c2ccccc2)cc1 | -80
O=C(c1ccccc1Cl)N1CCNCC1 | -67
CC(C)C#Cc1ccc2c(c1)O[C@@H](CN(C)Cc1ccccc1)[C@@H](C)CN([C@@H](C)CO)S2(=O)=O | -99
O=C1N(Cc2ccccc2)Cc2ccccc2[C@@H]2OC(c3ccc(OCCCO)cc3)=N[C@]12Cc1ccccc1 | 52*
C=CC(=O)Nc1cccc(Oc2ccnc(Nc3ccc(N4CCN(C)CC4)cc3)n2)c1 | -40
COc1ccc(C#Cc2ccc([C@@H]3[C@H](CO)N4CCCCN(C(=O)Nc5ccc(F)cc5)C[C@@H]34)cc2)cc1 | 71*
COc1cccc(N2CCN(c3ncnc4c3[nH]c3ccc(F)cc34)CC2C)c1 (stereo unspecified) | -77
O=C(c1ccc([N+](=O)[O-])s1)N1CCc2ccccc2C1 | -47
COc1ccc(C#Cc2ccc([C@@H]3[C@H](CO)N4CCCCN(C(=O)Nc5ccccc5)C[C@@H]34)cc2)cc1 | 78*
CCCOC(=O)c1ccc(-n2nnnc2SCC(=O)N2CCCCC2)cc1 | -49
C[C@@H]1CN([C@H](C)CO)C(=O)c2cc(NS(=O)(=O)c3cccs3)ccc2O[C@@H]1CN(C)S(=O)(=O)c1ccc(F)cc1 | -43
COc1ccc(Cn2nnnc2CN(Cc2cc3ccc(C)cc3[nH]c2=O)C2CCCC2)cc1 | -42
O=C(C[C@@H]1C[C@@H]2c3cc(NC(=O)Nc4ccccc4F)ccc3O[C@@H]2[C@@H](CO)O1)NCc1ccc(Oc2ccccc2)cc1 | -84
CN(C)C(=O)c1ccc(-c2ccc([C@@H]3[C@H]4CN(C(=O)CC5CC5)CC(=O)N4[C@H]3CO)cc2)cc1 | -47
CC1CC1C(=O)N(C)CC(=O)Nc1cccc(F)c1 (stereo unspecified) | 78*
O=C(NC(=S)N1CCN(Cc2ccccc2)CC1)c1cccnc1 | -46
C=CCNS(=O)(=O)c1cccc2cc(C(=O)O)c(O)cc12 | -95
CCCCCCC(=O)Nc1ccc(C(=O)N/N=C/c2cccnc2)cc1 | 417*
SMILES | PGC1a acetyl up
CC(=O)Nc1ccc(NS(=O)(=O)c2ccc(C)cc2)cc1[N+](=O)[O-] | 58*
O=C(Nc1ccc(Nc2ccncc2)cc1)c1ccc([N+](=O)[O-])cc1 | 70*
Cc1ccc(NC(=O)CC2=NC(=O)C(CC(=O)Nc3ccccc3F)S2)cc1 (stereo unspecified) | -50
Cc1ccc(CNn2cnnc2SCC(=O)NC(C)(C)C)cc1 | -42
O=C(Cc1ccccn1)N[C@@H]1CC[C@@H](CCn2cc(-c3ccccc3)nn2)O[C@H]1CO | 133*
O=C(CN1C(=O)C2C3CC(C(Br)C3Br)C2C1=O)OCC(=O)c1cccc([N+](=O)[O-])c1 (stereo unspecified) | -76
COc1cc(CN2CC3(CCN(S(=O)(=O)c4cccs4)CC3)c3c(n(C)c4cc(OC)ccc34)[C@H]2CO)cc(OC)c1 | 63*
CCOC(=O)C1=C(C)NC(=O)NC1c1ccccc1Cl (stereo unspecified) | 57*
CC(=O)Nc1ccc(Sc2ccc([N+](=O)[O-])o2)cc1 | 438*
O=C(Cc1ccccn1)NCC[C@H]1CC[C@@H](NC(=O)Nc2ccc(C(F)(F)F)cc2)[C@@H](CO)O1 | -102
NC(=O)C1CCN(C2=C(Cl)C(=O)c3ccccc3C2=O)CC1 | 66*
Cc1ccc(NC(=O)CCC(=O)N/N=C/c2ccc([N+](=O)[O-])o2)cc1C | 126*
CN(C)CC(O)c1ccc(C=Cc2ccc(Cl)cc2)cc1 (stereo unspecified) | -51
CN(Cc1c(F)cccc1Cl)c1nnnn1-c1ccccc1 | -47
O=S(=O)(c1ccc(Br)s1)N1CCN(Cc2ccc3c(c2)OCO3)CC1 | -47
CC1CC1C(=O)OCC(=O)NCc1ccc(Cl)cc1 (stereo unspecified) | 55*
C=CCNC(=S)N1CCN(CCN=CC2=C(O)CC(c3ccco3)CC2=O)CC1 (stereo unspecified) | -40
C[C@H](CO)N1C[C@H](C)[C@@H](CN(C)Cc2cncnc2)Oc2cc(C#CC3CC3)ccc2S1(=O)=O | -50
Cc1ccc(CN(C(=O)Cn2nnc3ccccc32)C(C(=O)NCc2ccco2)c2cccs2)cc1 (stereo unspecified) | -46
CCn1cc([N+](=O)[O-])c(C(=O)NCc2ccc3c(c2)OCO3)n1 | -42
COc1ccccc1-c1ccc(C2[C@@H]3CN(S(=O)(=O)c4ccc(C)cc4)C[C@H]2N3)cc1 (stereo partly specified) | 95*
CO[C@H]1CN(C)C(=O)c2ccc(NC(=O)Nc3ccccc3F)cc2OC[C@@H](C)NC[C@@H]1C | -49
O=S(=O)(c1ccc(N2CCC(c3ccc(Cl)cc3)=N2)cc1)N(CCO)CCO | -43
O=C(Oc1ccc[nH]c1=O)c1cc([N+](=O)[O-])cc([N+](=O)[O-])c1 | -53
Cn1nnnc1Sc1ncnc2scc(-c3cc4ccccc4o3)c12 | 106*
SMILES | PGC1a acetyl up
Cc1cccc(OC2(c3ccccc3)OC(=O)c3ccccc32)c1C (stereo unspecified) | 91*
CNc1ccc2ncc(-c3ccc(OC)c(OC)c3)n2n1 | -58
C[C@@H]1CN([C@H](C)CO)C(=O)c2cc(C#CC3CC3)cnc2O[C@H]1CN(C)C(=O)Nc1ccc(F)cc1 | -41
Cc1cc(C)c(NC(=O)c2ccc(S(=O)(=O)N(C)C)cc2)c(C)n1 | -50
Cc1c(C(=O)N2CCN(c3ccccn3)CC2)sc2ncnc(N3CCN(c4ccccc4)CC3)c12 | -40
CC(C)CC#Cc1ccc([C@@H]2[C@H](CO)N3CCCCN(S(=O)(=O)Cc4ccccc4)C[C@@H]23)cc1 | 61*
O=c1c2c3c(sc2n2cnnc2n1Cc1ccccc1)CN(Cc1ccccc1)CC3 | 73*
CC(C)C#Cc1cnc2c(c1)C(=O)N([C@@H](C)CO)C[C@@H](C)[C@@H](CN(C)C(=O)c1ccccn1)O2 | -44
C#CCN(C[C@@H]1[C@@H](OC(=O)NCC2CCCCC2)[C@@H](OC(=O)NCC2CCCCC2)Cn2c(=O)ccc(=O)n21)S(=O)(=O)c1ccc(C)cc1 | -91
Cc1cccc(NC(=O)CNC(=O)Cn2ncc(Cl)c(Cl)c2=O)c1C | -51

Screens deposited in PubChem BioAssay by Broad Institute.
